Measurements taken from ChEMBL document CHEMBL1135644, “Effect of spermine conjugation on the cytotoxicity and cellular transport of acridine” (J Med Chem, 2002).
Blank lines part the entries; values can stand above or below the molecule they belong to.

Columns and labels:
CHO [1] = test: In vitro 50% cell growth inhibition by the compound in CHO cells (control); assay type: functional, cell-based; details: Cricetulus griseus
Summary of the method: (§1)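 CHO or CHO-MG cells were trypsinized and plated singly at 2 × 10^3 cells/mL in RPMI 1640/10% FCS with 2 mM aminoguanidine (proline for CHO-MG). Conjugates were added after overnight incubation, with 48 h exposure. Growth was read by MTT formazan absorbance at 540 nm relative to untreated controls. The value is the concentration giving 25% or 50% growth inhibition.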

[2] = Ratio of cellular uptake in CHO cells to that of CHO-MG cells at 2.5 uM; assay type: functional
CHO-MG [3] = test: Cellular uptake of conjugates in CHO-MG cells at a concentration of 10 uM (+/-15% SEM); assay type: functional, cell-based; details: Cricetulus griseus
Summary of the method: (§2)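 Conjugates added 24 h after seeding (1 × 10^5 cells/mL, RPMI 1640 with 10% FCS and 2 mM aminoguanidine; proline added for CHO-MG) and left for 24 h. Cells were washed in 0.14 M NaCl, sonicated in 0.2 N HClO4/2 M NaCl and held 16 h at 4 °C. Conjugate in the supernatant was measured by fluorimetry against standards and expressed per mg protein (Folin). Mean of three determinations (±15%).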

L1210 [4] = test: In vitro 25% cell growth inhibition by the compound in L1210 cells with 5 mM DFMO addition; assay type: functional; details: Mus musculus
Summary of the method: (§3)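 L1210 cells were seeded at 5 × 10^4 cells/mL, and conjugate plus 5 mM DFMO were added at seeding with 2 mM aminoguanidine present. After 48 h, growth was read by MTT at 540 nm relative to DFMO-only controls.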

L1210 [5] = test: Inhibition of [14C]SPD uptake by the compound in 5 min initial rate transport assay in L1210 cells; assay type: functional, cell-based, Mus musculus
CHO [6] = test: Cellular uptake of conjugates in CHO cells at a concentration of 10 uM (+/-15% SEM); assay type: functional, cell-based; details: Cricetulus griseus; summary of the method: as §2
L1210 [7] = test: In vitro 50% cell growth inhibition by the compound in L1210 cells (control) with 5 mM DFMO addition; assay type: functional, cell-based; details: Mus musculus; summary of the method: as §3
L1210 [8] = test: Cellular uptake of conjugates in L1210 cells (control) at a concentration of 5 uM (+/-15% SEM); assay type: functional, cell-based; details: Mus musculus
Summary of the method: (§4)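 L1210 cells were seeded at 2 × 10^5 cells/mL with conjugate added at seeding, in medium containing 2 mM aminoguanidine, and cultured 24 h. Washed cells were extracted in 0.2 N HClO4/2 M NaCl for 16 h at 4 °C. Intracellular conjugate was quantified by fluorimetry and expressed as nmol/mg protein. Mean of three determinations (±15%).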

CHO-MG [9] = test: In vitro 50% cell growth inhibition by the compound in CHO-MG cells (control); assay type: functional, cell-based; details: Cricetulus griseus; summary of the method: as §1
L1210 [10] = test: Cellular uptake of conjugates in L1210 cells (control) at a concentration of 10 uM (+/-15% SEM); assay type: functional, cell-based; details: Mus musculus; summary of the method: as §4
L1210 [11] = test: Cellular uptake of conjugates in L1210 cells in presence of 500 uM SPD at a concentration of 10 uM (+/-15% SEM); assay type: functional, cell-based; details: Mus musculus
Summary of the method: (§5)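 Same as the L1210 uptake assay: seeded at 2 × 10^5 cells/mL, conjugate plus 500 μM spermidine added together at seeding, 24 h exposure. Extraction in HClO4/NaCl, fluorimetric quantitation, normalized to protein. Mean of three determinations (±15%).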

CHO [12] = test: Cellular uptake of conjugates in CHO cells at a concentration of 2.5 uM (+/-15% SEM); assay type: functional, cell-based; details: Cricetulus griseus; summary of the method: as §2
Nucleic Acid = test: Drug concentration required to produce 50% inhibition of fluorescence bound ethidium to CT-DNA (1.26:1) (+/-SEM 5%); assay type: functional; details: Bos taurus
Summary of the method: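 Ethidium displacement: 1 μM CT-DNA with 1.26 μM ethidium bromide; conjugate stock added serially. Fluorescence was read at excitation 546 nm and emission 595 nm. The value is the conjugate concentration cutting DNA-bound ethidium fluorescence by 50%. Mean of three determinations (±5%).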

CHO-MG [13] = test: Cellular uptake of conjugates in CHO-MG cells at a concentration of 2.5 uM (+/-15% SEM); assay type: functional, cell-based; details: Cricetulus griseus; summary of the method: as §2
L1210 [14] = test: In vitro 25% cell growth inhibition by the compound in L1210 cells; assay type: functional; details: Mus musculus
Summary of the method: (§6)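 L1210 cells were seeded at 5 × 10^4 cells/mL with conjugate added at seeding, in medium with 2 mM aminoguanidine, for 48 h exposure. Growth was measured by MTT absorbance at 540 nm relative to untreated controls.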

L1210 [15] = test: In vitro 50% cell growth inhibition by the compound in L1210 cells; assay type: functional, cell-based; details: Mus musculus; summary of the method: as §6
L1210 [16] = test: Cellular uptake of conjugates in L1210 cells pretreated with 5 mM DFMO at a concentration of 10 uM (+/-15% SEM); assay type: functional, cell-based; details: Mus musculus
Summary of the method: (§7)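 L1210 cells were seeded at 10^5 cells/mL in medium with 5 mM DFMO, and conjugates were added 24 h later. Cells were harvested after a further 24 h, extracted in 0.2 N HClO4/2 M NaCl and assayed by fluorimetry, expressed per mg protein. Mean of three determinations (±15%).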

L1210 [17] = test: Cellular uptake of conjugates in L1210 cells in presence of 500 uM SPD at a concentration of 5 uM (+/-15% SEM); assay type: functional, cell-based; details: Mus musculus; summary of the method: as §5
[18] = Ratio of cellular uptake in CHO cells to that of CHO-MG cells at 10 uM; assay type: functional
L1210 [19] = test: Cellular uptake of conjugates in L1210 cells (control) at a concentration of 0.5 uM (+/-15% SEM); assay type: functional, cell-based; details: Mus musculus; summary of the method: as §4
CHO [20] = test: In vitro 50% cell growth inhibition by the compound in CHO cells; assay type: functional, cell-based; details: Cricetulus griseus; summary of the method: as §1
CHO-MG [21] = test: In vitro 25% cell growth inhibition by the compound in CHO-MG cells with 5 mM DFMO addition; assay type: functional; details: Cricetulus griseus
Summary of the method: (§8)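 CHO or CHO-MG cells were plated at 2 × 10^3 cells/mL and incubated overnight. Conjugates and 5 mM DFMO were then added together, with 2 mM aminoguanidine present, for 48 h. MTT absorbance at 540 nm was expressed relative to DFMO-treated controls. The value is the concentration inhibiting growth 25% or 50%.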

[22] = Ratio of cellular uptake in CHO cells to that of CHO-MG cells 2 uM; assay type: functional
CHO [23] = test: In vitro 25% cell growth inhibition by the compound in CHO cells; assay type: functional; details: Cricetulus griseus; summary of the method: as §1
CHO [24] = test: In vitro 50% cell growth inhibition by the co mpound in CHO cells with 5 mM DFMO addition; assay type: functional, cell-based; details: Cricetulus griseus; summary of the method: as §8
L1210 [25] = test: In vitro 50% cell growth inhibition by the compound in L1210 cells with 5 mM DFMO addition; assay type: functional, cell-based; details: Mus musculus; summary of the method: as §3
CHO-MG [26] = test: In vitro 50% cell growth inhibition by the compound in CHO-MG cells with 5 mM DFMO addition; assay type: functional, cell-based; details: Cricetulus griseus; summary of the method: as §8
CHO-MG [27] = test: Cellular uptake of conjugates in CHO-MG cells at a concentration of 2 uM (+/-15% SEM); assay type: functional, cell-based; details: Cricetulus griseus; summary of the method: as §2
L1210 [28] = test: Cellular uptake of conjugates in L1210 cells pretreated with 5 mM DFMO at a concentration of 2 uM (+/-15% SEM); assay type: functional, cell-based; details: Mus musculus; summary of the method: as §7
L1210 [29] = test: Cellular uptake of conjugates in L1210 cells pretreated with 5 mM DFMO at a concentration of 0.5 uM (+/-15% SEM); assay type: functional, cell-based; details: Mus musculus; summary of the method: as §7
L1210 [30] = test: Cellular uptake of conjugates in L1210 cells (control) at a concentration of 2 uM (+/-15% SEM); assay type: functional, cell-based; details: Mus musculus; summary of the method: as §4
L1210 [31] = test: Cellular uptake of conjugates in L1210 cells in presence of 500 uM SPD at a concentration of 2 uM (+/-15% SEM); assay type: functional, cell-based; details: Mus musculus; summary of the method: as §5
L1210 [32] = test: Cellular uptake of conjugates in L1210 cells in presence of 500 uM SPD at a concentration of 0.5 uM (+/-15% SEM); assay type: functional, cell-based; details: Mus musculus; summary of the method: as §5
CHO [33] = test: Cellular uptake of conjugates in CHO cells at a concentration of 2 uM (+/-15% SEM); assay type: functional, cell-based; details: Cricetulus griseus; summary of the method: as §2
CHO-MG [34] = test: In vitro 25% cell growth inhibition by the compound in CHO-MG cells; assay type: functional, Cricetulus griseus; summary of the method: as §1
CHO [35] = test: In vitro 25% cell growth inhibition by the compound in CHO cells with 5 mM DFMO addition; assay type: functional; details: Cricetulus griseus; summary of the method: as §8
CHO-MG [36] = test: In vitro 50% cell growth inhibition by the compound in CHO-MG cells; assay type: functional, cell-based; details: Cricetulus griseus; summary of the method: as §1

IC50 (L1210 [7]): 2.2 µM
IC50 (L1210 [15]): 43 µM
Compound: Cl.NCCCNCCCCNCCCNCCCNC(=O)c1c2ccccc2nc2ccccc12
IC50 (CHO [1]): 30 µM
Ratio [2]: 0.83
Uptake (nM (mg of protein)-1) (CHO-MG [3]): 0.108
IC25 (L1210 [4]): 0.09 µM
Ki (L1210 [5]): 0.097 µM
Uptake (nM (mg of protein)-1) (CHO [6]): 0.1
Uptake (nM (mg of protein)-1) (L1210 [8]): 0.086
IC50 (CHO-MG [9]): 35 µM
Uptake (nM (mg of protein)-1) (L1210 [10]): 0.239
Uptake (nM (mg of protein)-1) (L1210 [11]): 0.221
Uptake (nM (mg of protein)-1) (CHO [12]): 0.014
Concentration for 50% ethidium displacement from DNA (C50) (Nucleic Acid): 120 nM
Uptake (nM (mg of protein)-1) (CHO-MG [13]): 0.017
IC25 (L1210 [14]): 22 µM
Uptake (nM (mg of protein)-1) (L1210 [16]): 0.587
Uptake (nM (mg of protein)-1) (L1210 [17]): 0.073
Ratio [18]: 0.93

Compound: NCCCNCCCCNCCCN
CC50 (Nucleic Acid): 6.8 µM

Compound: c1ccc2nc3ccccc3cc2c1
Concentration for 50% ethidium displacement from DNA (C50) (Nucleic Acid): 142000 nM

IC50 (L1210 [25]): 6.6 µM
IC50 (L1210 [15]): 41 µM
Compound: Cl.NCCCNCCCCNCCCNCCCCCNC(=O)c1c2ccccc2nc2ccccc12
Uptake (nM (mg of protein)-1) (L1210 [19]): 0.033
IC50 (CHO [20]): 25 µM
Uptake (nM (mg of protein)-1) (CHO-MG [3]): 0.112
IC25 (L1210 [4]): 0.1 µM
Ki (L1210 [5]): 0.097 µM
Uptake (nM (mg of protein)-1) (CHO [6]): 0.125
IC25 (CHO-MG [21]): 6 µM
Ratio [22]: 1.1
Uptake (nM (mg of protein)-1) (L1210 [10]): 0.279
IC25 (CHO [23]): 10.8 µM
IC50 (CHO [24]): 2 µM
Uptake (nM (mg of protein)-1) (L1210 [11]): 0.262
IC50 (CHO-MG [26]): 23 µM
Uptake (nM (mg of protein)-1) (CHO-MG [27]): 0.032
Concentration for 50% ethidium displacement from DNA (C50) (Nucleic Acid): 120 nM
Uptake (nM (mg of protein)-1) (L1210 [28]): 0.217
Uptake (nM (mg of protein)-1) (L1210 [29]): 0.113
Uptake (nM (mg of protein)-1) (L1210 [30]): 0.064
IC25 (L1210 [14]): 22 µM
Uptake (nM (mg of protein)-1) (L1210 [31]): 0.049
Uptake (nM (mg of protein)-1) (L1210 [32]): 0.016
Uptake (nM (mg of protein)-1) (CHO [33]): 0.034
Uptake (nM (mg of protein)-1) (L1210 [16]): 0.631
IC25 (CHO-MG [34]): 10.5 µM
IC25 (CHO [35]): 0.025 µM
Ratio [18]: 1.1
IC50 (CHO-MG [36]): 31 µM
